Activity calls are given as the source filed them. No cut-off for these calls is given here.

As a reminder, the IC50 is the concentration needed to halve the response being measured. A lower IC50 goes with higher potency.

What all share (type): cell-based
The test system of data set [1] is DLD-1. As to the kind of experiment: Inhibition of TNF-alpha/IFN-gamma/IL-1beta-induced human CXCL10 (972 bp) promoter activity expressed in human DLD1 cells up to 260 uM after 24 hrs by luciferase reporter assay relative to untreated-control. Put shortly: (§1)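 DLD-1 in 24-well plates, switched to 0.5% FCS without antibiotics a day before lipofection (Lipofectamine 2000, 0.8 µg plasmid) with 972 bp CXCL10 promoter, NF-κB, GAS/Stat1 or ISRE luciferase reporters plus pRL-CMV. Stimulated 24 h with 10 ng/mL TNF-α, 10 ng/mL IFN-γ, 5 ng/mL IL-1β ± compound; Dual-Glo firefly/Renilla read. Stimulation-only = 100%; mean ± SEM, ≥3 experiments.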

In data set [2] the target is T1, Nuclear factor NF-kappa-B complex (Homo sapiens) (UniProt Q00653+P19838+Q04206). As to the kind of experiment: Inhibition of NF-kappaB (unknown origin)-induced human CXCL10 (972 bp) promoter activity expressed in TNF-alpha/IFN-gamma/IL-1beta-stimulated human DLD1 cells up to 260 uM after 24 hrs by luciferase reporter assay. Conditions: DLD-1. Put shortly:
as §1
Background: A reporter such as luciferase makes a cellular process visible.

Data set [3] relates to DLD-1. The experiment in a line: Inhibition of TNF-alpha/IFN-gamma/IL-1beta-induced human CXCL10 (972 bp) promoter activity expressed in human DLD1 cells up to 260 uM after 24 hrs by […]-driven luciferase reporter assay. Put shortly:
as §1

For data set [4], the target named is T2, Signal transducer and activator of transcription 1-alpha/beta (Homo sapiens) (UniProt P42224).
T2 sequence (whole entry): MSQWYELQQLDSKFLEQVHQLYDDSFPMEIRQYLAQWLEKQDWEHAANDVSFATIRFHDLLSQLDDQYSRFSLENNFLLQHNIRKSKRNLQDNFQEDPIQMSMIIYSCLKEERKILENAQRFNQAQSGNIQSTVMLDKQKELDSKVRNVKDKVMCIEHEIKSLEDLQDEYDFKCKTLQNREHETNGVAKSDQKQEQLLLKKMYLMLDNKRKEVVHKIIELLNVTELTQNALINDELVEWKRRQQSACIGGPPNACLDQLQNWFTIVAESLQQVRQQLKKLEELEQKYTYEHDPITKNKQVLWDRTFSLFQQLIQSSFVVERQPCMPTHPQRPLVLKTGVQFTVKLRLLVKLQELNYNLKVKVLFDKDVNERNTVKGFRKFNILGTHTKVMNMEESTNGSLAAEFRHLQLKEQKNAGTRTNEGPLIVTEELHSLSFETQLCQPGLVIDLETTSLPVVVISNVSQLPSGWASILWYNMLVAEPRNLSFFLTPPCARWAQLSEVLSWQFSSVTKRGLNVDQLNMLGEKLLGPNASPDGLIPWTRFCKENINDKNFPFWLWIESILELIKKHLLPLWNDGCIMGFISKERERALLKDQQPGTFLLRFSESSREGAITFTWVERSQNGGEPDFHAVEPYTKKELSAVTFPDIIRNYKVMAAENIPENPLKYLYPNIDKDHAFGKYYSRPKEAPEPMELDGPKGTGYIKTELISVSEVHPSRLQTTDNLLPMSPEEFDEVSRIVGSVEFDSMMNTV
The experiment in a line: Inhibition of Stat1 (unknown origin)-induced human CXCL10 (972 bp) promoter activity expressed in TNF-alpha/IFN-gamma/IL-1beta-stimulated human DLD1 cells up to 260 uM after 24 hrs by luciferase reporter assay. Conditions: DLD-1. Put shortly:
as §1

Data set [5] in a line: (§2) Inhibition of TNF-alpha/IFN-gamma/IL-1beta-induced human CXCL10 (972 bp) promoter activity expressed in human DLD1 cells after 24 hrs by luciferase reporter assay. The note with it: DLD-1, 24 h. Put shortly:
as §1

The test system of data set [6] is DLD-1. The description is as §2. Put shortly: as §1
The nature of data set [7]: Inhibition of TNF-alpha/IFN-gamma/IL-1beta-induced human CXCL10 (972 bp) promoter activity expressed in human DLD1 cells after 24 hrs by […]-driven luciferase reporter assay. Conditions: DLD-1, 24 h. Put shortly:
as §1

Data set [8] concerns the target T2, Signal transducer and activator of transcription 1-alpha/beta (Homo sapiens). The experiment in a line: Inhibition of Stat1 (unknown origin)-induced human CXCL10 (972 bp) promoter activity expressed in TNF-alpha/IFN-gamma/IL-1beta-stimulated human DLD1 cells after 24 hrs by luciferase reporter assay. Conditions: DLD-1. Put shortly:
as §1

Data set [9] has as its system DLD-1. As to the kind of experiment: Inhibition of TNF-alpha/IFN-gamma/IL-1beta-induced human CXCL10 (972 bp) promoter activity expressed in human DLD1 cells assessed as CXCL10 gene expression at 27.5 uM after 5 hrs by RT-PCR method relative to untreated-control. Put shortly:
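Cells starved 16 h (0.5% FCS), compound pretreatment 1 h, then TNF-α 10 ng/mL/IFN-γ 10 ng/mL/IL-1β 5 ng/mL for 5 h. Total RNA analysed by two-step qRT-PCR for cxcl10, gapdh-corrected (Pfaffl); induced vs uninduced and treated-induced vs untreated-induced (100%).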

The target of data set [10] is T1, Nuclear factor NF-kappa-B complex (Homo sapiens). The experiment in a line: Inhibition of NF-kappaB (unknown origin) expressed human DLD1 cells assessed as reduction in TNF-alpha gene expression pretreated at 13.75 uM for 1 hr by RT-PCR method relative to untreated-control. Conditions: DLD-1. Put shortly: (§3)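 DLD-1 seeded 5×10^5 cells/mL, grown 24 h, starved 16 h in 0.5% FCS, pretreated with compound 1 h, then stimulated with 10 ng/mL TNF-α, 10 ng/mL IFN-γ, 5 ng/mL IL-1β for 5 h. tnf-α, il-1β, inos mRNA by two-step qRT-PCR, Pfaffl relative quantification, normalised to gapdh; stimulated-untreated control = 100%. Mean ± SEM, three independent experiments.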

Data set [11] has the same target. As to the kind of experiment: Inhibition of NF-kappaB (unknown origin) expressed human DLD1 cells assessed as reduction in IL1-beta gene expression pretreated at 13.75 uM for 1 hr by RT-PCR method relative to untreated-control. Conditions: DLD-1. Put shortly: as §3
Data set [12] shares this target. As to the kind of experiment: Inhibition of NF-kappaB (unknown origin) expressed human DLD1 cells assessed as reduction in iNOS gene expression pretreated at 13.75 uM for 1 hr by RT-PCR method relative to untreated-control. The note with it: DLD-1. Put shortly: as §3
The target of data set [13] is T2, Signal transducer and activator of transcription 1-alpha/beta (Homo sapiens). As to the kind of experiment: Inhibition of Stat1 (unknown origin) expressed human DLD1 cells assessed as reduction in IL1-beta gene expression pretreated at 13.75 uM for 1 hr by RT-PCR method relative to untreated-control. The note with it: DLD-1. Put shortly: as §3
For data set [14] the target is unchanged. The experiment in a line: Inhibition of Stat1 (unknown origin) expressed human DLD1 cells assessed as reduction in TNF-alpha gene expression pretreated at 13.75 uM for 1 hr by RT-PCR method relative to untreated-control. The note with it: DLD-1. Put shortly:
as §3

Data set [15] shares this target. As to the kind of experiment: Inhibition of Stat1 (unknown origin) expressed in human DLD1 cells assessed as reduction in iNOS gene expression pretreated at 13.75 uM for 1 hr by RT-PCR method relative to untreated-control. Conditions: DLD-1. Put shortly: as §3
Data set [16] is described as follows: Cytotoxicity against human DLD1 cells up to 50 uM after 48 hrs by XTT assay. Conditions: dld-1, 48 h. Put shortly:
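DLD-1 cells (RPMI 1640, 25 mM HEPES, 10% FCS, 37 °C, 5% CO2) exposed to compound for 48 h; viability read as XTT reduction to coloured formazan.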
For orientation: Formazan colour is commonly taken as a measure of viable cells.

Data set [17] relates to DLD-1. As to the kind of experiment: Inhibition of TNF-alpha/IFN-gamma/IL-1beta-induced human CXCL10 (972 bp) promoter activity expressed in human DLD1 cells assessed as reduction in CXCL10 expression pretreated at 27.5 uM for 1 hr prior to 16 hrs cytokine challenge by proteome profiling method relative to untreated-control. Put shortly:
(§4)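 DLD-1 starved 16 h in 0.5% FCS, seeded 5×10^6 cells/mL, pretreated 1 h with compound, then stimulated 16 h with 10 ng/mL TNF-α, 10 ng/mL IFN-γ, 5 ng/mL IL-1β. Supernatant cytokines/chemokines detected on Human Cytokine Array Panel A antibody array.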

Data set [18] concerns DLD-1. The experiment in a line: Inhibition of TNF-alpha/IFN-gamma/IL-1beta-induced human CXCL10 (972 bp) promoter activity expressed in human DLD1 cells assessed as reduction in MIF expression pretreated at 27.5 uM for 1 hr prior to 16 hrs cytokine challenge by proteome profiling method relative to untreated-control. Put shortly:
as §4

Data set [19] relates to DLD-1. The experiment in a line: Inhibition of TNF-alpha/IFN-gamma/IL-1beta-induced human CXCL10 (972 bp) promoter activity expressed in human DLD1 cells assessed as reduction in IL8 expression pretreated at 27.5 uM for 1 hr prior to 16 hrs cytokine challenge by proteome profiling method relative to untreated-control. Put shortly: as §4
Data set [20] deals with DLD-1. As to the kind of experiment: Inhibition of TNF-alpha/IFN-gamma/IL-1beta-induced human CXCL10 (972 bp) promoter activity expressed in human DLD1 cells assessed as reduction in CXCL1 expression pretreated at 27.5 uM for 1 hr prior to 16 hrs cytokine challenge by proteome profiling method relative to untreated-control. Put shortly: as §4
Data set [21] deals with DLD-1. As to the kind of experiment: Inhibition of TNF-alpha/IFN-gamma/IL-1beta-induced human CXCL10 (972 bp) promoter activity expressed in human DLD1 cells assessed as reduction in IL1-beta expression pretreated at 27.5 uM for 1 hr prior to 16 hrs cytokine challenge by proteome profiling method relative to untreated-control. Put shortly:
as §4

Data set [22] concerns DLD-1. The experiment in a line: Inhibition of TNF-alpha/IFN-gamma/IL-1beta-induced human CXCL10 (972 bp) promoter activity expressed in human DLD1 cells assessed as reduction in IL-27 expression pretreated at 27.5 uM for 1 hr prior to 16 hrs cytokine challenge by proteome profiling method relative to untreated-control. Put shortly:
as §4

The test system of data set [23] is DLD-1. As to the kind of experiment: Inhibition of TNF-alpha/IFN-gamma/IL-1beta-induced human CXCL10 (972 bp) promoter activity expressed in human DLD1 cells assessed as reduction in TNF-alpha expression pretreated at 27.5 uM for 1 hr prior to 16 hrs cytokine challenge by proteome profiling method relative to untreated-control. Put shortly: as §4
For data set [24], the system named is DLD-1. The experiment in a line: Inhibition of TNF-alpha/IFN-gamma/IL-1beta-induced human CXCL10 (972 bp) promoter activity expressed in human DLD1 cells assessed as reduction in CXCL10 expression pretreated at 131.5 uM for 1 hr prior to 16 hrs cytokine challenge by proteome profiling method relative to untreated-control. Put shortly: as §4

T1 sequence (P19838 whole entry, looked up): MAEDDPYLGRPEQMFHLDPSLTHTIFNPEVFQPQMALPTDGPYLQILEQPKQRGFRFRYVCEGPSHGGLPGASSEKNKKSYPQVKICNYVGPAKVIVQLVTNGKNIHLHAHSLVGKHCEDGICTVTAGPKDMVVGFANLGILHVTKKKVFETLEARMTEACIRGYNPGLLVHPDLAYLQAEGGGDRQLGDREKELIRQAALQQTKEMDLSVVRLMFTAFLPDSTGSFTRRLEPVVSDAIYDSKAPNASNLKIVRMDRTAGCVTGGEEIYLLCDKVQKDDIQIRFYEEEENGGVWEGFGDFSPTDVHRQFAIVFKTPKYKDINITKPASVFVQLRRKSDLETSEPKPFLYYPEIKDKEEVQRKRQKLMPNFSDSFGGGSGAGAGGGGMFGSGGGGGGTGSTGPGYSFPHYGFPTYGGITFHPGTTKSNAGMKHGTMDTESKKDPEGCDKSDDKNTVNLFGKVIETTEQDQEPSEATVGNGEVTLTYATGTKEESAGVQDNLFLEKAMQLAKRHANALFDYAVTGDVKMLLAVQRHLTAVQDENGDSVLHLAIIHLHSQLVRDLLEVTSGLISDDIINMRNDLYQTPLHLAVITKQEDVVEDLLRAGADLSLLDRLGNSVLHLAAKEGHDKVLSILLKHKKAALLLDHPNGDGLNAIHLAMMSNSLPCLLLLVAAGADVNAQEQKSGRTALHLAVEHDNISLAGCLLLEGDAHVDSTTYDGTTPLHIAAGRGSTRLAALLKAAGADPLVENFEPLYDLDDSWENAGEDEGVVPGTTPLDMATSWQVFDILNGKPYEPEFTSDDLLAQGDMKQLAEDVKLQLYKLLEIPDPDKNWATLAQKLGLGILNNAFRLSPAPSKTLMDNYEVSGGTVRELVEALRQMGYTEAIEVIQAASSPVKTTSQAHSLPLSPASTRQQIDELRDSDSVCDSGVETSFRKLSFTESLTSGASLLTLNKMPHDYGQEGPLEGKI
T1 sequence (Q00653 whole entry, looked up): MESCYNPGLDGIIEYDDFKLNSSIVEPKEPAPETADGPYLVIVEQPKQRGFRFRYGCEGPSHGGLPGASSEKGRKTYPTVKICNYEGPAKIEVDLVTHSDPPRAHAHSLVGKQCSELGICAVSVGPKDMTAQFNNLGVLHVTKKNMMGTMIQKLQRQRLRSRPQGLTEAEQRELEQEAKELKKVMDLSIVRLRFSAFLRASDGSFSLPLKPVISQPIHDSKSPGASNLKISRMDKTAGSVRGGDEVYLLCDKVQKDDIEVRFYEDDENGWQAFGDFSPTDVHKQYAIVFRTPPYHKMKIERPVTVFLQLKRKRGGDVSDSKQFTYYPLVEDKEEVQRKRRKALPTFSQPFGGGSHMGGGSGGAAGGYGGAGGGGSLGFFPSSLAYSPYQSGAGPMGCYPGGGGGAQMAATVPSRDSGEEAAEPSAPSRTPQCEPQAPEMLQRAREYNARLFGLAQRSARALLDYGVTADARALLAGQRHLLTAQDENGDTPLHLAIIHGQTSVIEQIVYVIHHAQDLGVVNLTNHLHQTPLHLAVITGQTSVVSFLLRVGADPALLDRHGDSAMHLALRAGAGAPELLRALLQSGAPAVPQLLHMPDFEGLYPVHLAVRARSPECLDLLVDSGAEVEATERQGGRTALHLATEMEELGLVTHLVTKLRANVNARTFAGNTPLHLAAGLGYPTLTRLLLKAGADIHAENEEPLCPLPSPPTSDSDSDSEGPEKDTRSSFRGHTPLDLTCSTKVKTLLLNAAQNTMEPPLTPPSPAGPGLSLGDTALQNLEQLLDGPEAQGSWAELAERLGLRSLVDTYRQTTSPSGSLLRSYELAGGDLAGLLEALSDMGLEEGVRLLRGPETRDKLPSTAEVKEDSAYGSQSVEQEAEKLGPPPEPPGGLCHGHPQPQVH
T1 sequence (Q04206 whole entry, looked up): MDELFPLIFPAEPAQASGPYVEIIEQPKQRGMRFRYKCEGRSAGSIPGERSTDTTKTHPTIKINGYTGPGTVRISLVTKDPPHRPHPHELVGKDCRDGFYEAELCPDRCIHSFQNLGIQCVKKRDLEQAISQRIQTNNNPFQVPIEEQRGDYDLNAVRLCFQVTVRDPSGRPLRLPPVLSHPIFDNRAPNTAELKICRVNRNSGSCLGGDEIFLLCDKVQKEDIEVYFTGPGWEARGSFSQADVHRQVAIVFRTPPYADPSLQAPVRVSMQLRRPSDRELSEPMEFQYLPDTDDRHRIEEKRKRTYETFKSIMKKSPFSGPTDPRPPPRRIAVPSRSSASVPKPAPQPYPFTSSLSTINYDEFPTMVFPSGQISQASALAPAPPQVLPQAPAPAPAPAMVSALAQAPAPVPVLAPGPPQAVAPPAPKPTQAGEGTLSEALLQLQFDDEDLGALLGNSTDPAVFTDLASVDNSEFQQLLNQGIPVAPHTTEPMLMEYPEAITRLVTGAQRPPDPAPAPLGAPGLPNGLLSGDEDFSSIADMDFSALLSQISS

With `CCCCCC(=O)O[C@@H]1C=C2CO[C@@H](O)[C@]2(O)[C@@]2(C)[C@H](O)CCC(C)(C)[C@H]12`, the inhibition entry (in the data set on DLD-1 [1]; in data set [2]; in the data set on DLD-1 [3]; in [4]) was “inactive” each time.

In the case of `CCCCCC(=O)O[C@@H]1C=C2COC(=O)C2(O)[C@@]2(C)CCCC(C)(C)[C@H]12` (some centres undefined), the IC50 in [5] was 12.4 µM; in [7], 14.3 µM. Moreover, the inhibition entry (with DLD-1 [6]; in [8]) was “Dose-dependent effect” in each case. Besides, the inhibition result (in the data set on DLD-1 [9]; in data set [10]; in [11]; in [12]; in data set [13]; in data set [14]) was “Active” each time. Besides, the inhibition result (in data set [15]; in the data set with DLD-1 [17]; in the data set with DLD-1 [18]; in the data set on DLD-1 [19]; in the data set with DLD-1 [20]; with DLD-1 [21]) was “Active” each time. For the same compound, the inhibition result in the data set with DLD-1 [22], in the data set on DLD-1 [23] and in the data set on DLD-1 [24] was “Active” each time. In [16], the Activity entry is reported as “Non-toxic”.

(Values after ChEMBL document CHEMBL3259588, “Anti-inflammatory drimane sesquiterpene lactones from an Aspergillus species” (Bioorg Med Chem, 2014).)
